Data: ChEMBL document CHEMBL1136881, “2-(substituted phenyl)amino analogs of 1-methoxyspirobrassinol methyl ether: synthesis and anticancer activity” (Bioorg Med Chem, 2009)
The source made the active and inactive calls. No cut-off for these calls is given here.

What was measured:
[1] = system: MDA-MB-231; assay: Cytotoxicity against human MDA-MB-231 cells after 72 hrs by MTT assay; assay type: functional, cell-based; conditions: MDA-MB-231, 72 h
Summary of the method: (§1)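 MTT microculture assay. Cells were seeded per well at 3 × 10³ (A-549, MCF-7, MDA-MB-231; DMEM), 5 × 10³ (HeLa; RPMI 1640) or 1 × 10⁴ (Jurkat, CEM; RPMI 1640), all with 10% FCS. Final concentrations were 10⁻⁴–10⁻⁶ mol·L⁻¹ (4 levels), for 72 h. MTT was then added for 4 h and SDS for 12 h, and A540 read. IC50 was taken against blank-corrected untreated control.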

[2] = system: MCF7; assay: Cytotoxicity against human MCF7 cells after 72 hrs by MTT assay; assay type: functional, cell-based; conditions: MCF7, 72 h; summary of the method: as §1
[3] = system: CCRF-CEM; assay: Cytotoxicity against human CCRF-CEM cells after 72 hrs by MTT assay; assay type: functional, cell-based; summary of the method: as §1
[4] = system: A549; assay: Cytotoxicity against human A549 cells after 72 hrs by MTT assay; assay type: functional, cell-based; conditions: A549, 72 h
[5] = system: HeLa; assay: Cytotoxicity against human HeLa cells after 72 hrs by MTT assay; assay type: functional, cell-based
[6] = system: Jurkat; assay: Cytotoxicity against human Jurkat cells after 72 hrs by MTT assay; assay type: functional, cell-based; summary of the method: as §1
[7] = system: Bacillus subtilis; assay: Antibacterial activity against Bacillus subtilis CCM 4062 at 20 ug/2.5 ul/6 mm disk after 24 hrs by disk diffusion assay; assay type: functional, organism-based
Summary of the method: (§2)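 Inoculum was prepared from an overnight blood-agar culture and adjusted in saline to 1.5 × 10⁸ CFU/ml (0.5 McFarland). It was swabbed evenly onto Mueller–Hinton or Sabouraud agar, and paper disks were applied. Plates were incubated 24 h at 37 °C. The read-out was inhibition-zone diameter around the disk, run alongside clinical antimicrobial reference agents.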

[8] = system: Streptococcus pyogenes; assay: Antibacterial activity against Streptococcus pyogenes CCM 4425 at 20 ug/2.5 ul/6 mm disk after 24 hrs by disk diffusion assay; assay type: functional; summary of the method: as §2

With `CON1c2ccccc2[C@@]2(CN=C(SC)S2)[C@@H]1Oc1ccccc1` (relative stereo) the IC50 [1] was 100 µM, the IC50 [2] was 100 µM and the IC50 [3] was 100 µM. For the same compound, the IC50 [4] was 100 µM, the IC50 [5] was 100 µM and the IC50 [6] was 100 µM.
Work on `CON1c2ccccc2[C@@]2(CN=C(SC)S2)[C@H]1Nc1ccccc1` (relative stereo) yielded an IC50 [1] of 100 µM, an IC50 [2] of 100 µM and an IC50 [3] of 100 µM. It also gave an IC50 [4] of 100 µM, an IC50 [5] of 31.9 µM and an IC50 [6] of 100 µM.
Work on `CON1c2ccccc2[C@@]2(CN=C(SC)S2)[C@H]1Nc1ccc(C)cc1` (relative stereo) yielded an IC50 [1] of 100 µM, an IC50 [2] of 100 µM and an IC50 [3] of 100 µM. It also gave an IC50 [4] of 100 µM, an IC50 [5] of 36.8 µM and an IC50 [6] of 33.3 µM.
`CN[C@@H]1N(OC)c2ccccc2[C@@]12CN=C(SC)S2` (relative stereo) was tested, and the IC50 [1] was 100 µM, the IC50 [2] was 100 µM and the IC50 [3] was 100 µM. It also gave an IC50 [4] of 100 µM, an IC50 [5] of 33.6 µM and an IC50 [6] of 100 µM.
`CON1c2ccccc2[C@@]2(CN=C(SC)S2)[C@H]1Oc1ccccc1` (relative stereo) showed an IC50 [1] of 100 µM, an IC50 [2] of 100 µM and an IC50 [3] of 100 µM. It also gave an IC50 [4] of 100 µM, an IC50 [5] of 100 µM and an IC50 [6] of 100 µM.
Compound `CON1c2ccccc2[C@@]2(CN=C(SC)S2)[C@@H]1Nc1ccccc1Cl` (relative stereo) has an IC50 [1] of 100 µM, an IC50 [2] of 100 µM and an IC50 [3] of 36 µM. The IC50 [4] was 100 µM, the IC50 [5] was 76.8 µM and the IC50 [6] was 29.4 µM.
Work on `CO[C@H]1N(OC)c2ccccc2[C@@]12CN=C(SC)S2` (relative stereo) yielded an IC50 [1] of 100 µM, an IC50 [2] of 100 µM and an IC50 [3] of 100 µM. It also gave an IC50 [4] of 100 µM, an IC50 [5] of 48.9 µM and an IC50 [6] of 30.2 µM.
`CO[C@@H]1N(OC)c2ccccc2[C@@]12CN=C(SC)S2` (relative stereo) showed an IC50 [1] of 100 µM, an IC50 [2] of 100 µM and an IC50 [3] of 100 µM. For the same compound, the IC50 [4] was 100 µM, the IC50 [5] was 53.2 µM and the IC50 [6] was 57.4 µM.
Compound `CON1c2ccccc2[C@@]2(CN=C(SC)S2)[C@@H]1Nc1ccc(Cl)c(Cl)c1` (relative stereo) has an IC50 [1] of 35.5 µM, an IC50 [2] of 100 µM and an IC50 [3] of 100 µM. For the same compound, the IC50 [4] was 24.7 µM, the IC50 [5] was 15.4 µM and the IC50 [6] was 10 µM.
For `CON1c2ccccc2[C@@]2(CN=C(SC)S2)[C@@H]1Nc1ccc(C(F)(F)F)cc1` (relative stereo), the IC50 [1] was 88 µM, the IC50 [2] was 100 µM and the IC50 [3] was 74.3 µM. For the same compound, the IC50 [4] was 1 µM, the Activity [7] was “Active” and the IC50 [5] was 81.9 µM. The IC50 [6] was 41.8 µM.
`CON1c2ccccc2[C@@]2(CN=C(SC)S2)[C@@H]1Nc1ccc(Cl)cc1` (relative stereo) was tested, and the IC50 [1] was 100 µM, the IC50 [2] was 100 µM and the IC50 [3] was 37.4 µM. It also gave an IC50 [4] of 85.9 µM, an IC50 [5] of 44.8 µM and an IC50 [6] of 30.7 µM.
Work on `COc1ccc(N[C@H]2N(OC)c3ccccc3[C@@]23CN=C(SC)S3)cc1` (relative stereo) yielded an IC50 [1] of 64 µM, an IC50 [2] of 100 µM and an IC50 [3] of 15.5 µM. The IC50 [4] was 100 µM, the IC50 [5] was 100 µM and the IC50 [6] was 69.4 µM.
Work on `CON1c2ccccc2[C@@]2(CN=C(SC)S2)[C@H]1Nc1ccccc1Cl` (relative stereo) yielded an IC50 [1] of 100 µM, an IC50 [2] of 100 µM and an IC50 [3] of 75.8 µM. It also gave an IC50 [4] of 82 µM, an IC50 [5] of 100 µM and an IC50 [6] of 43 µM.
Work on `CON1c2ccccc2[C@@]2(CN=C(SC)S2)[C@H]1Nc1ccc([N+](=O)[O-])cc1` (relative stereo) yielded an IC50 [1] of 100 µM, an IC50 [2] of 88 µM and an IC50 [3] of 54.5 µM. It also gave an IC50 [4] of 30.2 µM, an IC50 [5] of 100 µM and an IC50 [6] of 100 µM.
`CON1c2ccccc2[C@@]2(CN=C(SC)S2)[C@@H]1Nc1ccc([N+](=O)[O-])cc1` (relative stereo) showed an IC50 [1] of 100 µM, an IC50 [2] of 100 µM and an IC50 [3] of 100 µM. The IC50 [4] was 100 µM, the IC50 [5] was 50 µM and the IC50 [6] was 10 µM.
Compound `CON1c2ccccc2[C@@]2(CN=C(SC)S2)[C@H]1Nc1ccc(Cl)c(Cl)c1` (relative stereo) has an IC50 [1] of 20.7 µM, an IC50 [2] of 22.6 µM and an IC50 [3] of 22.6 µM. For the same compound, the IC50 [4] was 21.1 µM, the Activity [7] was “Active” and the IC50 [5] was 21.8 µM. The IC50 [6] was 21 µM.
Work on `CON1c2ccccc2[C@@]2(CN=C(SC)S2)[C@@H]1Nc1ccccc1` (relative stereo) yielded an IC50 [1] of 62 µM, an IC50 [2] of 100 µM and an IC50 [3] of 31.8 µM. It also gave an IC50 [4] of 100 µM, an IC50 [5] of 25.8 µM and an IC50 [6] of 17.8 µM.
Compound `CON1c2ccccc2[C@@]2(CN=C(SC)S2)[C@H]1Nc1ccc(C)c(C)c1` (relative stereo) has an IC50 [1] of 100 µM, an IC50 [2] of 58 µM and an IC50 [3] of 45.5 µM. The IC50 [4] was 42.6 µM, the IC50 [5] was 23.8 µM and the IC50 [6] was 47.1 µM.
In the case of `CON1c2ccccc2[C@@]2(CN=C(SC)S2)[C@@H]1Nc1ccc(C)c(C)c1` (relative stereo), the IC50 [1] is reported as 100 µM, the IC50 [2] is reported as 100 µM and the IC50 [3] is reported as 100 µM. It also gave an IC50 [4] of 100 µM, an IC50 [5] of 54.9 µM and an IC50 [6] of 10 µM.
Compound `CON1c2ccccc2[C@@]2(CN=C(SC)S2)[C@H]1Nc1ccc(Cl)cc1` (relative stereo) has an IC50 [1] of 20.7 µM, an IC50 [2] of 28.5 µM and an IC50 [3] of 100 µM. It also gave an IC50 [4] of 22.3 µM, an IC50 [5] of 22.3 µM and an IC50 [6] of 100 µM.
`CON1c2ccccc2[C@@]2(CN=C(SC)S2)[C@H]1Nc1ccc(Br)cc1` (relative stereo) was tested, and the IC50 [1] was 100 µM, the IC50 [2] was 34.1 µM and the IC50 [3] was 28.7 µM. For the same compound, the IC50 [4] was 35.1 µM, the IC50 [5] was 81.5 µM and the IC50 [6] was 33.4 µM.
Compound `COc1ccc(N[C@@H]2N(OC)c3ccccc3[C@@]23CN=C(SC)S3)cc1` (relative stereo) has an IC50 [1] of 100 µM, an IC50 [2] of 100 µM and an IC50 [3] of 10 µM. It also gave an IC50 [4] of 73.9 µM, an IC50 [5] of 81.5 µM and an IC50 [6] of 34.8 µM.
For `CON1c2ccccc2[C@@]2(CN=C(SC)S2)[C@H]1Nc1ccc(C(F)(F)F)cc1` (relative stereo), the IC50 [1] was 31.1 µM, the IC50 [2] was 66.8 µM and the IC50 [3] was 54 µM. The IC50 [4] was 46.6 µM, the Activity [7] was “Active” and the IC50 [5] was 34.9 µM. The IC50 [6] was 28.4 µM.
In the case of `CON1c2ccccc2[C@@]2(CN=C(SC)S2)[C@@H]1Nc1ccc(C)cc1` (relative stereo), the IC50 [1] is reported as 78.7 µM, the IC50 [2] is reported as 100 µM and the IC50 [3] is reported as 64.7 µM. It also gave an IC50 [4] of 100 µM, an IC50 [5] of 100 µM and an IC50 [6] of 6.6 µM.
For `CON1c2ccccc2[C@@]2(CN=C(SC)S2)[C@@H]1Nc1ccc(Br)cc1` (single isomer, unassigned), the “diameter of the inhibition zone (DIZ)” value [8] was 7 mm, the IC50 [1] was 100 µM and the IC50 [2] was 100 µM. It also gave an IC50 [3] of 54.8 µM, an IC50 [4] of 100 µM and an IC50 [5] of 55.7 µM. The IC50 [6] was 29.3 µM.
`COc1cccc2c1C(=O)c1c(O)c3c(c(O)c1C2=O)C[C@@](O)(C(=O)CO)C[C@@H]3O[C@H]1C[C@H](N)[C@H](O)[C@H](C)O1` [DOXORUBICIN] was tested, and the IC50 [1] was 0.2 µM, the IC50 [2] was 0.5 µM and the IC50 [3] was 0.09 µM. For the same compound, the IC50 [6] was 0.078 µM.
`COc1cc([C@@H]2c3cc4c(cc3[C@@H](O[C@@H]3O[C@@H]5CO[C@@H](C)O[C@H]5[C@H](O)[C@H]3O)[C@H]3COC(=O)[C@H]23)OCO4)cc(OC)c1O` [ETOPOSIDE] gave an IC50 [1] of 21.2 µM, an IC50 [2] of 10.9 µM and an IC50 [3] of 1.1 µM. It also gave an IC50 [4] of 14.3 µM, an IC50 [5] of 3.9 µM and an IC50 [6] of 1.2 µM.
